Test results from article PMC4018401 (Journal of Medicinal Chemistry, 2014).

Experiments:
[1] = Microsomal stability, rat and human liver microsomes; type: in vitro ADME; conditions: rat and human hepatic microsomes
[2] = HepG2 cytotoxicity assay; type: cell-based; conditions: human, HepG2 cells
[3] = test system: P. yoelii (Kenya strain) infected mice; assay: In vivo efficacy against murine malaria; design: species or system Plasmodium yoelii; conditions: for times less effective than 7 against murine malaria: relative to compound 7; for in vivo antimalarial activity: P. yoelii in mice, oral
Procedure, shortened: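 Female CF1 mice infected intravenously with 2.5–5.0 × 105 P. yoelii (Kenya strain) parasitized erythrocytes from a donor; groups of four. Test compound in PEG-400 given by oral gavage once daily for 4 days, starting the day after inoculation; initial doses 0.1–10 mg/kg/day, adjusted if needed. Chloroquine phosphate as positive control. Day-5 parasitemia read from Giemsa smears. Cure means parasite-free 30 days after the last dose; NRD is the dose needed for cure.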

[4] = test system: P. falciparum Tm93-C1088 (atovaquone resistant clinical isolate); assay: SYBR Green I parasite growth inhibition, P. falciparum Tm93-C1088; type: cell-based; conditions: Plasmodium falciparum, 72 h, read-out: EC50 TM93-C1088 (WRAIR)
Procedure, shortened: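 Atovaquone-resistant Thai isolate with cytochrome b Y268S, grown asynchronously in human erythrocytes (RPMI-1640/HEPES/hypoxanthine/Albumax II; 5% O2, 5% CO2, 90% N2). Triplicate 2-fold dilutions, 2% hematocrit, 0.2% starting parasitemia, 72 h at 37 °C. SYBR Green I dye–detergent added for 1 h in the dark at room temperature, fluorescence read at ex 497/em 520 nm. EC50 by nonlinear regression against drug-free wells; at least three determinations.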

[5] = target: T1, P. falciparum cytochrome bc1 complex (Plasmodium falciparum, UniProt Q02768); assay: Inhibition of P. falciparum cytochrome bc1; type: biochemical
T1 sequence (Q02768 1-376): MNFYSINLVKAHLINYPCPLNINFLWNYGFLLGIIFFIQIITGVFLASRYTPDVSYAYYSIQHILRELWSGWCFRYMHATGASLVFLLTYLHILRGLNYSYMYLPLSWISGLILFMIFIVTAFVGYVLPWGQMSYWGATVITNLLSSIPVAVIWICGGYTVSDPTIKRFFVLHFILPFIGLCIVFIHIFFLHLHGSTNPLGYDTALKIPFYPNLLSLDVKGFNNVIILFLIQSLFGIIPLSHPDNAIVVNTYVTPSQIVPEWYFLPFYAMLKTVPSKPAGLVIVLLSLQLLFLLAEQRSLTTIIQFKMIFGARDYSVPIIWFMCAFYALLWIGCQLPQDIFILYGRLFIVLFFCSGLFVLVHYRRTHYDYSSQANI
Procedure, shortened: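 Cytochrome c reductase assays. P. falciparum mitochondria: stirred cuvette at 35 °C with 100 μM decylubiquinol, 100 μM horse heart cytochrome c, 0.1 mg/mL dodecyl maltoside, 60 mM HEPES pH 7.4, 10 mM malonate, 1.0 mM EDTA, 2.0 mM KCN. Human HEK-293 mitochondria: detergent-solubilised; 50 mM Tricine pH 8.0, 100 mM KCl, 4 mM KCN, 50 μM each substrate. Baseline-subtracted initial rates expressed as fraction of uninhibited control.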

[6] = test system: P. yoelii (Kenya strain) infected mice; conditions: side-by-side tests; cited from earlier work

Row | Structure (SMILES) | metabolic stability in microsomes [1] | IC50 [2] | further results
1 | COc1cc2[nH]c(C)c(-c3ccc(Oc4ccc(C(F)(F)F)cc4)cc3)c(=O)c2cc1Cl [Compound 20b, 6-Chloro-7-methoxy-2-methyl-3-(4-(4-(trifluoromethyl)phenoxy)phenyl)quinolin-4(1H)-one] | metabolically stable |  | 
2 | COc1cc2[nH]c(C)c(-c3ccc(Oc4ccc(OC(F)(F)F)cc4)nc3)c(=O)c2cc1Cl [Compound 25a, 6-Chloro-7-methoxy-2-methyl-3-(6-(4-(trifluoromethoxy)phenoxy)pyridin-3-yl)quinolin-4(1H)-one] |  | > 10 µM | times less effective than 7 against murine malaria [3]: 3–10 times
3 | COc1cc2[nH]c(C)c(-c3cnc(Oc4ccc(OC(F)(F)F)cc4)nc3)c(=O)c2cc1Cl [Compound 25c, 6-Chloro-7-methoxy-2-methyl-3-(2-(4-(trifluoromethoxy)phenoxy)pyrimidin-5-yl)quinolin-4(1H)-one] |  | > 10 µM | 
4 | COc1cc2[nH]c(C)c(-c3ccc(Oc4ccc(OC(F)(F)F)cc4)cc3)c(=O)c2cc1Cl [Compound 7, 6-Chloro-7-methoxy-2-methyl-3-(4-(4-(trifluoromethoxy)phenoxy)phenyl) quinolin-4(1H)-one] |  | > 10 µM | EC50 [4]: 0.001 µM; parasite selectivity (P. falciparum vs human cytochrome bc1) [5]: ≥ 20000 fold; fold more effective than atovaquone against murine malaria [6]: 30 fold
5 | Cc1[nH]c2ccc(F)cc2c(=O)c1-c1ccc(Oc2ccc(OC(F)(F)F)cc2)cc1 [Compound 18a, 6-Fluoro-2-methyl-3-(4-(4-(trifluoromethoxy)phenoxy)phenyl)quinolin-4(1H)-one] |  | > 10 µM | 
6 | COc1cc2[nH]c(C)c(-c3ccc(Oc4cccc(OC(F)(F)F)c4)cc3)c(=O)c2cc1Cl [Compound 20a, 6-Chloro-7-methoxy-2-methyl-3-(4-(3-(trifluoromethoxy)phenoxy)phenyl)quinolin-4(1H)-one] | metabolically unstable |  | in vivo antimalarial activity [3]: ineffective in vivo
7 | Cc1[nH]c2ccccc2c(=O)c1-c1ccc(Oc2ccccc2)cc1 [Compound 3, 2-Methyl-3-(4-phenoxyphenyl)quinolin-4(1H)-one] |  | > 10 µM | 
8 | Cc1[nH]c2ccccc2c(=O)c1-c1ccc(Oc2ccc(OC(F)(F)F)cc2)cc1 [Compound 4, 2-Methyl-3-(4-(4-(trifluoromethoxy)phenoxy)phenyl)quinolin-4(1H)-one] | no detectable degradation | > 10 µM | 
9 | O=C1C(O)=C([C@H]2CC[C@H](c3ccc(Cl)cc3)CC2)C(=O)c2ccccc21 [atovaquone, reference compound] |  | > 10 µM | 
10 | CCCCCCCc1c(C)nc2cc(OC)ccc2c1O [endochin, reference compound] |  | > 10 µM | in vivo antimalarial activity [3]: inactive in vivo
11 | Cc1[nH]c2ccc(Cl)cc2c(=O)c1-c1ccc(Oc2ccc(OC(F)(F)F)cc2)cc1 [Compound 5, 6-Chloro-2-methyl-3-(4-(4-(trifluoromethoxy)phenoxy)phenyl)quinolin-4(1H)-one] |  | > 10 µM | 
12 | COc1cc2[nH]c(C)c(-c3ccc(Oc4ccc(OC(F)(F)F)cc4)cc3)c(=O)c2cc1F [Compound 18b, 6-Fluoro-7-methoxy-2-methyl-3-(4-(4-(trifluoromethoxy)phenoxy)phenyl)quinolin-4(1H)-one] |  | > 10 µM | 
13 | COc1ccc2c(=O)c(-c3ccc(Oc4ccc(OC(F)(F)F)cc4)cc3)c(C)[nH]c2c1 [Compound 6, 7-Methoxy-2-methyl-3-(4-(4-(trifluoromethoxy)phenoxy)phenyl)quinolin-4(1H)-one] | metabolized at a moderate to intermediate rate | > 10 µM | 
14 | COc1cc2[nH]c(C)c(-c3ccc(Oc4ccccc4)cc3)c(=O)c2cc1F [Compound 13, 6-Fluoro-7-methoxy-2-methyl-3-(4-phenoxyphenyl)quinolin-4(1H)-one] |  | > 10 µM | 
15 | COc1cc2[nH]c(C)c(-c3ccc(Oc4ccc(Cl)cc4)cc3)c(=O)c2cc1Cl [Compound 20c, 6-Chloro-3-(4-(4-chlorophenoxy)phenyl)-7-methoxy-2-methylquinolin-4(1H)-one] | metabolically stable | > 10 µM | times less effective than 7 against murine malaria [3]: 3–10 times
16 | COc1cc2[nH]c(C)c(-c3ccc(Oc4ccc(F)cc4)cc3)c(=O)c2cc1Cl [Compound 20d, 6-Chloro-3-(4-(4-fluorophenoxy)phenyl)-7-methoxy-2-methylquinolin-4(1H)-one] | metabolically stable |  | 
17 | COc1cc2[nH]c(C)c(-c3ccc(Oc4ccc(OC(F)(F)F)cc4)cn3)c(=O)c2cc1Cl [Compound 25b, 6-Chloro-7-methoxy-2-methyl-3-(5-(4-(trifluoromethoxy)phenoxy)pyridin-2-yl)quinolin-4(1H)-one] |  | > 10 µM | 
